In ChEMBL document CHEMBL3414422, “Synthesis of new steroidal inhibitors of P-glycoprotein-mediated multidrug resistance and biological evaluation on K562/R7 erythroleukemia cells” (J Med Chem, 2015):

Key:
K562/R7 = experiment: Inhibition of p-gp (unknown origin) in doxorubicin-resistant human K562/R7 cells assessed as increase in daunorubicin accumulation measured as fluorescence ratio at 10 uM incubated for 1 hr with 10 uM daunorubicin by flow cytometry relative to control; format: cell-based
How it was run: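 Resistant K562/R7 cells ([…]) incubated 1 h at 37 °C in RPMI 1640 with daunorubicin 10 µM, with or without steroid at 10 µM; intracellular fluorescence read by flow cytometry. Accumulation index = daunorubicin fluorescence ratio with/without modulator. Cyclosporin A as positive control. Duplicates, at least three separate experiments.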

[1] = Intrinsic cytotoxicity against human K562 cells assessed as cell survival […] by MTT assay; format: cell-based; conditions: read-out: Survival

| Compound | Ratio (K562/R7) | viability [1] [%] |
| --- | --- | --- |
| COCO[C@@H]1C[C@@H]2CC(=O)CC[C@]2(C)[C@H]2C[C@H](OC(=O)c3ccccc3)[C@]3(C)[C@@H](C(C)CCC(=O)OC)CC[C@H]3[C@H]12 (some centres undefined) | 3.8 | 43.5 |
| CC(=O)[C@H]1CC[C@H]2[C@H]3[C@H]([C@H](OC(=O)c4ccccc4)C[C@]12C)[C@@]1(C)CCC(=O)C[C@H]1C[C@H]3O[C@H]1CCCCO1 | 2.6 | 70.5 |
